Test results as given in ChEMBL document CHEMBL4725234, “Structure-activity relationship analyses of fusidic acid derivatives highlight crucial role of the C-21 carboxylic acid moiety to its anti-mycobacterial activity” (Bioorg Med Chem, 2020).
Converted amounts (≈) assume the structure as drawn.

Legend:
[1] = tested on: Mycobacterium tuberculosis; assay: Antimycobacterial activity against Mycobacterium tuberculosis H37Rv; format: functional
In short: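 Drug-sensitive M. tuberculosis H37Rv grown in a glycerol-containing medium; MIC99 is the minimum concentration that inhibits growth of 99% of the bacterial population.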

CHO-K1 = assay: Cytotoxicity against CHOK1 cells assessed as reduction in cell viability; format: cell-based; conditions: Cricetulus griseus

For `CC(=O)O[C@H]1C[C@@]2(C)[C@@H](C[C@@H](O)[C@H]3[C@@]4(C)CC[C@@H](O)[C@@H](C)[C@@H]4CC[C@@]32C)/C1=C(\CCC=C(C)C)C(=O)NS(=O)(=O)c1ccccc1`, the MIC99 [1] was > 125 µM and the IC50 (CHO-K1) was 96.1 µM.

`CC(=O)O[C@H]1C[C@@]2(C)[C@@H](C[C@@H](O)[C@H]3[C@@]4(C)CC/C(=N\O)[C@@H](C)[C@@H]4CC[C@@]32C)/C1=C(\CCC=C(C)C)C(=O)O` was tested, and the MIC99 [1] was 2.5 µM (≈ 1.32 µg/mL) and the IC50 (CHO-K1) was 164 µM.

`CC(=O)O[C@H]1C[C@@]2(C)[C@@H](C[C@@H](O)[C@H]3[C@@]4(C)CC[C@@H](O)[C@@H](C)[C@@H]4CC[C@@]32C)/C1=C(\CCC=C(C)C)C(N)=O` was tested, and the MIC99 [1] was > 125 µM and the IC50 (CHO-K1) was 113 µM.

Work on `CO[C@H]1C[C@@]2(C)[C@@H](C[C@@H](O)[C@H]3[C@@]4(C)CC[C@@H](O)[C@@H](C)[C@@H]4CC[C@@]32C)/C1=C(\CCC=C(C)C)C(=O)O` yielded an MIC99 [1] of 18.7 µM (≈ 9.14 µg/mL) and an IC50 (CHO-K1) of 29 µM.

Work on `CCCS(=O)(=O)NNC(=O)/C(CCC=C(C)C)=C1\[C@@H](OC(C)=O)C[C@@]2(C)[C@H]1C[C@@H](O)[C@H]1[C@@]3(C)CC[C@@H](O)[C@@H](C)[C@@H]3CC[C@@]12C` yielded an MIC99 [1] of 40 µM (≈ 25.5 µg/mL) and an IC50 (CHO-K1) of 79.7 µM.

For `CC(=O)O[C@H]1C[C@@]2(C)[C@@H](C[C@@H](O)[C@H]3[C@@]4(C)CC[C@@H](O)[C@@H](C)[C@@H]4CC[C@@]32C)/C1=C(\CCC=C(C)C)C(=O)NC#N`, the MIC99 [1] was 40 µM (≈ 21.6 µg/mL) and the IC50 (CHO-K1) was > 185 µM.

`CC(C)=CCC/C(C(=O)NNS(C)(=O)=O)=C1/[C@@H](O)C[C@@]2(C)[C@H]1C[C@@H](O)[C@H]1[C@@]3(C)CC[C@@H](O)[C@@H](C)[C@@H]3CC[C@@]12C` was tested, and the MIC99 [1] was 40 µM (≈ 22.7 µg/mL) and the IC50 (CHO-K1) was 32 µM.

Work on `CCCc1noc(/C(CCC=C(C)C)=C2\[C@@H](OC(C)=O)C[C@@]3(C)[C@H]2C[C@@H](O)[C@H]2[C@@]4(C)CC[C@@H](O)[C@@H](C)[C@@H]4CC[C@@]23C)n1` yielded an MIC99 [1] of 80 µM (≈ 46.6 µg/mL) and an IC50 (CHO-K1) of 68.2 µM.

Molecule `CCS(=O)(=O)NNC(=O)/C(CCC=C(C)C)=C1\[C@@H](OC(C)=O)C[C@@]2(C)[C@H]1C[C@@H](O)[C@H]1[C@@]3(C)CC[C@@H](O)[C@@H](C)[C@@H]3CC[C@@]12C` has an MIC99 [1] of 40 µM (≈ 24.9 µg/mL) and an IC50 (CHO-K1) of 77.3 µM.

`CCCCCCCCCCCCCCNC(=O)/C(CCC=C(C)C)=C1\[C@@H](OC(C)=O)C[C@@]2(C)[C@H]1C[C@@H](O)[C@H]1[C@@]3(C)CC[C@@H](O)[C@@H](C)[C@@H]3CC[C@@]12C` was tested, and the MIC99 [1] was > 125 µM and the IC50 (CHO-K1) was > 140 µM.

With `CC(=O)O[C@H]1C[C@@]2(C)[C@@H](C[C@@H](O)[C@H]3[C@@]4(C)CC[C@@H](O)[C@@H](C)[C@@H]4CC[C@@]32C)/C1=C(\CCC=C(C)C)c1nc(C)no1` the MIC99 [1] was > 125 µM and the IC50 (CHO-K1) was 47.8 µM.

Work on `CC(=O)O[C@H]1C[C@@]2(C)[C@@H](C[C@@H](O)[C@H]3[C@@]4(C)CC[C@@H](O)[C@@H](C)[C@@H]4CC[C@@]32C)/C1=C(\CCC=C(C)C)C(=O)NNC(=O)c1cccs1` yielded an MIC99 [1] of 40 µM (≈ 25.6 µg/mL) and an IC50 (CHO-K1) of 78.8 µM.

Work on `CC(=O)O[C@H]1C[C@@]2(C)[C@@H](C[C@@H](O)[C@H]3[C@@]4(C)CC[C@@H](O)[C@@H](C)[C@@H]4CC[C@@]32C)/C1=C(\CCC=C(C)C)C(=O)NNS(C)(=O)=O` yielded an MIC99 [1] of 10 µM (≈ 6.09 µg/mL) and an IC50 (CHO-K1) of 92.2 µM.

For `CCCCCCC(=O)O[C@@H]1CC[C@@]2(C)[C@@H](CC[C@@]3(C)[C@H]2[C@H](O)C[C@H]2/C(=C(\CCC=C(C)C)C(=O)O)[C@@H](OC(C)=O)C[C@@]23C)[C@@H]1C`, the MIC99 [1] was 5 µM (≈ 3.14 µg/mL) and the IC50 (CHO-K1) was 36.2 µM.

For `CC(=O)O[C@H]1C[C@@]2(C)[C@@H](C[C@@H](O)[C@H]3[C@@]4(C)CC[C@@H](O)[C@@H](C)[C@@H]4CC[C@@]32C)/C1=C(\CCC=C(C)C)C(=O)O` [FUSIDIC ACID], the MIC99 [1] was 0.6 µM (≈ 0.31 µg/mL) and the IC50 (CHO-K1) was > 194 µM.

Molecule `CCO[C@H]1C[C@@]2(C)[C@@H](C[C@@H](O)[C@H]3[C@@]4(C)CC[C@@H](O)[C@@H](C)[C@@H]4CC[C@@]32C)/C1=C(\CCC=C(C)C)C(=O)O` has an MIC99 [1] of 0.8 µM (≈ 0.402 µg/mL) and an IC50 (CHO-K1) of 48.1 µM.

In the case of `CCCCCCCCCCCCCCCCNC(=O)/C(CCC=C(C)C)=C1\[C@@H](OC(C)=O)C[C@@]2(C)[C@H]1C[C@@H](O)[C@H]1[C@@]3(C)CC[C@@H](O)[C@@H](C)[C@@H]3CC[C@@]12C`, the MIC99 [1] is reported as > 125 µM and the IC50 (CHO-K1) is reported as > 135 µM.

`CC(=O)O[C@H]1C[C@@]2(C)[C@@H](C[C@@H](O)[C@H]3[C@@]4(C)CC[C@@H](O)[C@@H](C)[C@@H]4CC[C@@]32C)/C1=C(\CCC=C(C)C)C(=O)Nc1nn[nH]n1` was tested, and the MIC99 [1] was 40 µM (≈ 23.4 µg/mL) and the IC50 (CHO-K1) was > 171 µM.

For `CC(=O)O[C@H]1C[C@@]2(C)[C@@H](C[C@@H](O)[C@H]3[C@@]4(C)CC[C@@H](O)[C@@H](C)[C@@H]4CC[C@@]32C)/C1=C(\CCC=C(C)C)C(=O)NS(C)(=O)=O`, the MIC99 [1] was 80 µM (≈ 47.5 µg/mL) and the IC50 (CHO-K1) was > 169 µM.

For `CCCCS(=O)(=O)NNC(=O)/C(CCC=C(C)C)=C1\[C@@H](OC(C)=O)C[C@@]2(C)[C@H]1C[C@@H](O)[C@H]1[C@@]3(C)CC[C@@H](O)[C@@H](C)[C@@H]3CC[C@@]12C`, the MIC99 [1] was > 125 µM and the IC50 (CHO-K1) was 49.9 µM.

`CC(=O)O[C@H]1C[C@@]2(C)[C@@H](C[C@@H](O)[C@H]3[C@@]4(C)CC[C@@H](O)[C@@H](C)[C@@H]4CC[C@@]32C)/C1=C(\CCC=C(C)C)c1n[nH]c(=O)o1` gave an MIC99 [1] of 80 µM (≈ 44.5 µg/mL) and an IC50 (CHO-K1) of 82 µM.

With `CC(=O)O[C@H]1C[C@@]2(C)[C@@H](C[C@@H](O)[C@H]3[C@@]4(C)CC[C@@H](O)[C@@H](C)[C@@H]4CC[C@@]32C)/C1=C(\CCC=C(C)C)c1n[nH]c(=S)o1` the MIC99 [1] was 80 µM (≈ 45.8 µg/mL) and the IC50 (CHO-K1) was 70 µM.

With `CC(=O)O[C@H]1C[C@@]2(C)[C@@H](C[C@@H](O)[C@H]3[C@@]4(C)CC[C@@H](O)[C@@H](C)[C@@H]4CC[C@@]32C)/C1=C(\CCC=C(C)C)C(=O)NN` the MIC99 [1] was 40 µM (≈ 21.2 µg/mL) and the IC50 (CHO-K1) was 112 µM.

For `CC(=O)O[C@H]1C[C@@]2(C)[C@@H](C[C@@H](O)[C@H]3[C@@]4(C)CC[C@@H](O)[C@@H](C)[C@@H]4CC[C@@]32C)/C1=C(\CCC=C(C)C)C(=O)NNS(=O)(=O)c1ccc(Cl)cc1`, the MIC99 [1] was > 125 µM and the IC50 (CHO-K1) was 53.2 µM.

`CCc1noc(/C(CCC=C(C)C)=C2\[C@@H](OC(C)=O)C[C@@]3(C)[C@H]2C[C@@H](O)[C@H]2[C@@]4(C)CC[C@@H](O)[C@@H](C)[C@@H]4CC[C@@]23C)n1` was tested, and the MIC99 [1] was > 125 µM and the IC50 (CHO-K1) was 71.7 µM.
